Measurements from ChEMBL document CHEMBL3739330, “Phenolic group on A-ring is key for dracoflavan B as a selective noncompetitive inhibitor of α-amylase” (Bioorg Med Chem, 2015).
pIC50, pKi: −log10 of the molar value. Active and inactive are the calls of the source. The rule behind the calls is not given here.

Columns and labels:
[1] = target: T1, Pancreatic alpha-amylase (Sus scrofa) (UniProt P00690); assay: Inhibition of porcine pancreatic alpha-amylase assessed as starch digestion up to 370 uM up to 120 mins by turbidity assay
T1 sequence (whole entry): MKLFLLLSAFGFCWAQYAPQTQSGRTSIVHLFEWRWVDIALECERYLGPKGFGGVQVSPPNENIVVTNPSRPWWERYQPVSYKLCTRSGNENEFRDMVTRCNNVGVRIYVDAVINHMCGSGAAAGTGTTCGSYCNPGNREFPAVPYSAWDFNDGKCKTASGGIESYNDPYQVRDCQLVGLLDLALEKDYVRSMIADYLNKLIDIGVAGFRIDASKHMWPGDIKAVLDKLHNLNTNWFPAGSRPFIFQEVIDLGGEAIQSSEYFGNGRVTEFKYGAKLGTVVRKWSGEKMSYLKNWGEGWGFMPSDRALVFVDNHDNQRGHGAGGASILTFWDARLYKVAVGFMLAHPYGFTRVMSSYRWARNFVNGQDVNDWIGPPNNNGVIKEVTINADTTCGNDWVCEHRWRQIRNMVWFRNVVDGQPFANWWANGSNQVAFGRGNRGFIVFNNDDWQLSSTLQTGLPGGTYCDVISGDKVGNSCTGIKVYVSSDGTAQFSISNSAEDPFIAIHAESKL

[2] = target: Alpha-amylase (Bacillus subtilis (strain 168), UniProt P00691); assay: Inhibition of Bacillus subtilis alpha-amylase
Sequence of Alpha-amylase (P00691 whole entry): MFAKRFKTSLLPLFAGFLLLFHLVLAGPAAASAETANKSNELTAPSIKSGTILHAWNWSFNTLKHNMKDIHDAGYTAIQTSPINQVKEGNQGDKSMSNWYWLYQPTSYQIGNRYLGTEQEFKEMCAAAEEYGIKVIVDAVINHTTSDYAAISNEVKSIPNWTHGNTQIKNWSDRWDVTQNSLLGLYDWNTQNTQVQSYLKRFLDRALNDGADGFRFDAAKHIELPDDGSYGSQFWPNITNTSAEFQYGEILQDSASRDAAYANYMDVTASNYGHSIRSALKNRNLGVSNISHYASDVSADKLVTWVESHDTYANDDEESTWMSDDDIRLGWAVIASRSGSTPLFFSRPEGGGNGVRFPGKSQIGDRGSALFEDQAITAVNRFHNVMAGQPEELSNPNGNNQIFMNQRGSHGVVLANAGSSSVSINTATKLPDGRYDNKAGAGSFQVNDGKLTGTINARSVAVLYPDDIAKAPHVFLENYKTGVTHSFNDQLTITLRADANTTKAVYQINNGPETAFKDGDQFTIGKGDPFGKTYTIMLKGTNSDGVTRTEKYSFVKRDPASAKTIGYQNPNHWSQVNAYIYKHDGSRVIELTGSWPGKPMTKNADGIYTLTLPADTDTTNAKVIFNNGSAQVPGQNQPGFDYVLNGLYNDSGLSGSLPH

[3] = target: T2, Pancreatic alpha-amylase (Sus scrofa, UniProt P00690); assay: Non-competitive inhibition of porcine pancreatic alpha-amylase by Lineweaver-Burk plot analysis
T2 sequence (P00690 whole entry): T1 sequence (whole entry)
Outline: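 Corn starch substrate 0.25–1 mg/mL, inhibitor at 11, 18 and 22 µM. Inhibitor (dissolved in methanol, diluted in 0.1 M sodium phosphate pH 6.9) preincubated with starch at 37 °C for 15 min. Enzyme then added and reaction stopped at 5 min with DNSA reagent. Boiled 5 min and absorbance read at 540 nm. Initial velocity taken from reducing sugar released. Mode assigned by Michaelis–Menten and Lineweaver–Burk analysis, with a buffer-only control.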

[4] = system: Aspergillus oryzae; assay: Inhibition of Aspergillus oryzae alpha-amylase
[5] = target: T2, Pancreatic alpha-amylase; assay: Inhibition of porcine pancreatic alpha-amylase assessed as starch digestion up to 120 mins by turbidity assay
[6] = organism: Rattus norvegicus; assay: Inhibition of rat intestine alpha-glucosidase assessed as starch digestion up to 370 uM up to 120 mins by turbidity assay
[7] = organism: Rattus norvegicus; assay: Inhibition of rat intestine alpha-glucosidase assessed as starch digestion by turbidity assay

Row | Structure (SMILES) | inhibition [1] | pIC50 [5] | also measured
1 | COc1cc2c(c3c1CC[C@@H](c1ccccc1)O3)[C@H]1c3c(cc(OC(C)=O)c(C)c3OC)O[C@@](c3ccccc3)(O2)[C@@H]1O | inactive | – | –
2 | COc1cc2c(c3c1CC[C@@H](c1ccccc1)O3)[C@@H]1c3c(cc(O)c(C)c3OC)O[C@](c3ccccc3)(O2)[C@H]1O | – | 4.57 | pIC50 [2]: 4.38; pKi [3]: 4.93; inhibition [4]: inactive
3 | COc1cc2c(c3c1CC[C@@H](c1ccccc1)O3)[C@H]1c3c(cc(OS(=O)(=O)O)c(C)c3OC)O[C@@](c3ccccc3)(O2)[C@@H]1O | inactive | – | –
4 | COc1cc2c(c3c1CC[C@@H](c1ccccc1)O3)[C@H]1c3c(cc(OC(=O)c4cc(O)c(O)c(O)c4)c(C)c3OC)O[C@@](c3ccccc3)(O2)[C@@H]1O | – | 4.92 | –
5 | COc1cc2c(c3c1CC[C@@H](c1ccccc1)O3)[C@H]1c3c(cc(O)c(C)c3OC)O[C@@](c3ccccc3)(O2)[C@@H]1O (mixture of isomers) | Active | – | inhibition [6]: inactive
6 | C[C@@H]1O[C@@H](O[C@@H]2[C@@H](O)[C@H](O)[C@H](O[C@H]3[C@H](O)[C@@H](O)C(O)O[C@@H]3CO)O[C@H]2CO)[C@@H](O)[C@H](O)[C@H]1N[C@H]1C=C(CO)[C@@H](O)[C@H](O)[C@H]1O (some centres undefined) | – | – | inhibition [7]: Active
7 | COc1cc2c(c3c1CC[C@@H](c1ccccc1)O3)[C@H]1c3c(cc(OC(=O)c4ccccc4)c(C)c3OC)O[C@@](c3ccccc3)(O2)[C@@H]1O | inactive | – | –
8 | COc1cc2c(c3c1CC[C@@H](c1ccccc1)O3)[C@H]1c3c(cc(OC(=O)c4cc(OC(C)=O)c(OC(C)=O)c(OC(C)=O)c4)c(C)c3OC)O[C@@](c3ccccc3)(O2)[C@@H]1O | inactive | – | –
9 | COc1cc2c(c3c1CC[C@@H](c1ccccc1)O3)[C@H]1c3c(cc(O)c(C)c3OC)O[C@@](c3ccccc3)(O2)[C@@H]1O | – | 4.64 | –
10 | Oc1cc(O)c2c(c1)O[C@@]1(c3ccc(O)c(O)c3)Oc3cc(O)c4c(c3[C@@H]2[C@H]1O)O[C@H](c1ccc(O)c(O)c1)[C@H](O)C4 | inactive | – | –
